Test results reported in ChEMBL document CHEMBL5252523, “Searching for New Leads for Tuberculosis: Design, Synthesis, and Biological Evaluation of Novel 2-Quinolin-4-yloxyacetamides” (J Med Chem, 2016).
pIC50: −log10 of the molar value. ≈ marks a conversion by molar mass, not a printed value.

How the values were obtained:
[1] = tested on: Mycobacterium tuberculosis; assay: Antimycobacterial activity against Mycobacterium tuberculosis H37Rv ATCC 25618 assessed as inhibition of microbial growth incubated for 6 days by resazurin based assay; format: functional; settings: H37Rv ATCC 25618, 144 h, time 6 day
Outline: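 Ten two-fold dilutions made in neat DMSO, tested in Middlebrook 7H9 with the H37Rv inoculum. Controls: isoniazid from 4 μg/ml as positive control; rifampicin 1 μM as no-growth control. Plates sat sealed at 37 °C without shaking for 6 days.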

[2] = Artificial membrane permeability of the compound incubated for 3 hrs by HPLC analysis; format: ADME; settings: PAMPA, read-out: permeability
[3] = Kinetic aqueous solubility of compound in phosphate buffer at pH 7.4 incubated for 1 hrs by CLND assay; format: physicochemical; settings: read-out: Kinetic_solubility
[4] = Microsomal stability in mouse liver microsomes assessed as half life at 0.5 uM preincubated followed by NADPH addition and measured upto 30 mins by LC-MS/MS analysis; format: ADME, Microsome
[5] = Microsomal stability in human liver microsomes assessed as half life at 0.5 uM preincubated followed by NADPH addition and measured upto 30 mins by LC-MS/MS analysis; format: ADME, Microsome
[6] = Chromatographic hydrophobicity index, log D of the compound in phosphate buffer at pH 7.4 by UV-HPLC analysis; format: physicochemical
[7] = tested on: Mycobacterium tuberculosis; assay: Antimycobacterial activity against Mycobacterium tuberculosis H37Rv ATCC 25618 expressing pATB45luc infected in PMA-stimulated human THP-1 cells assessed as inhibition of intracellular bacterial growth incubated for 4 days by BrightGlo luciferase assay; format: functional, organism-based; settings: H37Rv ATCC 25618, THP-1, 96 h; for IC90: time 4 day
Outline: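 THP-1 cells grown in RPMI-1640 with 10% FBS, 1 mM pyruvate and 2 mM L-glutamine. Cells were PMA-differentiated (40 ng/ml) while infected with single-cell Mtb H37Rv-pATB45luc at MOI 1:1 for 4 h at 37 °C in a roller bottle, then washed four times. About 10000 cells/well were added onto pre-dispensed compound (max DMSO 0.5%) and incubated 4 days at 37 °C. Luciferase luminescence was read; IC50/IC90 came from nonlinear regression of dose-response curves.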

[8] = Stability of compound in CD1 mouse blood assessed as half life at 0.5 uM incubated upto 240 mins by LC-MS/MS analysis; format: ADME, tissue-based
Outline: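 Fresh CD1 mouse whole blood collected in EDTA tubes and spiked with compound. Three 300 μl aliquots were incubated at 37 °C. Supernatants were analysed by LC-MS/MS; analyte/internal standard ratios were normalised to time zero as % remaining, and half-life was taken from ln plots of % remaining.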

[9] = molecular target: Voltage-gated inwardly rectifying potassium channel KCNH2 (Homo sapiens, UniProt Q12809); assay: Inhibition of human ERG; format: toxicity
[10] = Cytotoxicity against human HepG2 cells assessed as cell growth inhibition incubated for 48 hrs by CellTiter-Glo reagent based analysis; format: toxicity
Outline: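 HepG2 cells kept in Eagle's MEM with 10% heat-inactivated FBS, 1% NEAA and penicillin/streptomycin, seeded at ~3000 cells/well onto pre-dispensed compound. Incubation was 48 h at 37 °C, 5% CO2. Plates were equilibrated to room temperature, CellTiter-Glo was added, and ATP luminescence was read after 10 min as the viability read-out.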

[11] = Stability of compound in CD1 mouse blood at 0.5 uM incubated upto 240 mins in presence of NaF pretreatment by LC-MS/MS analysis; format: ADME, tissue-based; settings: 4 h

Voltage-gated inwardly rectifying potassium channel KCNH2, sequence (Q12809 whole entry): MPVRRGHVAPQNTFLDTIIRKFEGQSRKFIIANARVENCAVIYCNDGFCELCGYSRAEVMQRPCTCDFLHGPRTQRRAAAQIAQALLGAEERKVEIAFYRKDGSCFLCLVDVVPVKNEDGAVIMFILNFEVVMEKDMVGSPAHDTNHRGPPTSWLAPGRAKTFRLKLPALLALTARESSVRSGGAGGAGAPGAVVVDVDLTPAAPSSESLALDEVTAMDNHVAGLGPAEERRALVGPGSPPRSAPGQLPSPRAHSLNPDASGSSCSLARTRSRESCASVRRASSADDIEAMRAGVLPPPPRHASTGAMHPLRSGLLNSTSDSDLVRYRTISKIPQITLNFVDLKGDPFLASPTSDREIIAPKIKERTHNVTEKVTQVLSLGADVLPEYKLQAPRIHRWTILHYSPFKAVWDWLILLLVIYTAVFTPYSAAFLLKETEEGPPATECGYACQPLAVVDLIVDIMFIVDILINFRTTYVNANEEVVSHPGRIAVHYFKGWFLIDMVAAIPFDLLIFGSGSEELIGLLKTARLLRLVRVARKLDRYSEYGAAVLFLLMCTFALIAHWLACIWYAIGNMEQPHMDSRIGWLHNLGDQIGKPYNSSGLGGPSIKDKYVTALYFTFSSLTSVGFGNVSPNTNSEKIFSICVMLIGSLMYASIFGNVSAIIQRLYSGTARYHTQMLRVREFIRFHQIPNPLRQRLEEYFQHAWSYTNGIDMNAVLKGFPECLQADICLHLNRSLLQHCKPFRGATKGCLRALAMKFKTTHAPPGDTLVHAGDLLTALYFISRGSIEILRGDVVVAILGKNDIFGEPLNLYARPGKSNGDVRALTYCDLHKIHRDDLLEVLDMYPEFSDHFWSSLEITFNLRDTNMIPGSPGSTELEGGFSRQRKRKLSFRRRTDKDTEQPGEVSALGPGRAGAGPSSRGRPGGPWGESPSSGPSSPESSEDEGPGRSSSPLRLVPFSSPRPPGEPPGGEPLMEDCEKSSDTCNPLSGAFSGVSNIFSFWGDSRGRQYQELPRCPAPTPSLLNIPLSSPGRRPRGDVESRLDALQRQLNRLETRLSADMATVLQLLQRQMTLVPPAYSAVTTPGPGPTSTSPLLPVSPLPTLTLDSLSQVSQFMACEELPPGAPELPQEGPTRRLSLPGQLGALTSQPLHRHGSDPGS

Row | SMILES | MIC [1] | Papp at 3 h [2] | solubility kinetic at 1 h [3] | half-life at 0.5 µM [4] | half-life at 0.5 µM [5] | chromatographic logD [6] | pIC50 [7] | IC90 [7] | half-life at 0.5 µM [8] | pIC50 [9] | IC50 at 48 h [10] | Stability [11]
1 | COc1ccc2nc(C)cc(OCC(=O)Nc3cc(C)cc(C)c3)c2c1 | 1.9 µM | 18 ×10⁻⁶ cm/s | 26 µM (≈ 9.11 µg/mL) | < 5 min | > 30 min | 5.64 | 7.30 | 0.2 µM | < 5 min | < 4.30 | – | –
2 | COc1ccc2nc(C)cc(OCC(=O)Nc3ccccc3OC)c2c1 | 1.4 µM | – | – | < 3 min | 16 min | 4.68 | 6.30 | 1.58 µM | – | – | > 100 µM | –
3 | COc1ccc2nc(C)cc(OCC(=O)Nc3ccc(Cl)cc3)c2c1 | 3 µM | – | 9 µM (≈ 3.21 µg/mL) | – | – | 5.15 | 6.80 | 0.5 µM | – | 5.30 | > 100 µM | –
4 | COc1ccc(NC(=O)COc2cc(C)nc3ccc(OC)cc23)cc1 | 0.6 µM | 42 ×10⁻⁶ cm/s | 108 µM (≈ 38.1 µg/mL) | – | – | 4.22 | 7.52 | 0.25 µM | – | 5.20 | > 100 µM | –
5 | COc1ccc2nc(C)cc(OCC(=O)Nc3cccc(C)c3)c2c1 | 2 µM | 35.5 ×10⁻⁶ cm/s | 193 µM (≈ 64.9 µg/mL) | < 5 min | 23 min | 4.83 | – | – | < 5 min | – | 39.8 µM | –
6 | COc1ccc2nc(C)cc(OCC(=O)NC3CONC3=O)c2c1 (stereo not given) | > 125 µM | < 1 ×10⁻⁶ cm/s | ≥ 166 µM | – | – | 0.79 | – | – | – | – | > 100 µM | –
7 | COc1ccc2nc(C)cc(OCC(=O)Nc3cc(C)c(F)c(C)c3)c2c1 | 2 µM | 21 ×10⁻⁶ cm/s | 31.5 µM (≈ 11.6 µg/mL) | < 5 min | > 30 min | 5.5 | 7.10 | 0.25 µM | < 5 min | < 4.30 | > 100 µM | –
8 | COc1ccc2nc(C)cc(OC(C)(C)C(=O)Nc3cc(C)cc(C)c3)c2c1 | > 250 µM | – | 20 µM (≈ 7.57 µg/mL) | < 5 min | 19 min | 6.37 | – | – | 96 min | – | > 100 µM | Stable
9 | COc1ccc2nc(C)cc(OCc3nc4cc(C)ccc4o3)c2c1 | 5.5 µM | 8.6 ×10⁻⁶ cm/s | 1 µM (≈ 0.334 µg/mL) | < 5 min | 15.7 min | 6.12 | – | 5 µM | > 240 min | < 4.30 | > 100 µM | –
10 | COc1ccc2nc(C)cc(OCC(=O)Nc3nc(C)c(C)s3)c2c1 | 62 µM | 44 ×10⁻⁶ cm/s | 31.5 µM (≈ 11.3 µg/mL) | – | – | 4.24 | – | – | – | – | > 100 µM | –
11 | COc1ccc2nc(C)cc(OCC(=O)NNC(=O)c3ccncc3)c2c1 | 62 µM | 3.3 ×10⁻⁶ cm/s | ≥ 375 µM | – | – | 1.48 | – | – | – | – | > 100 µM | –
12 | COc1ccc2nc(C)cc(OCC(=O)Nc3cc(F)cc(F)c3)c2c1 | 3 µM | – | 13 µM (≈ 4.66 µg/mL) | – | – | 5.13 | 6.40 | 2.51 µM | – | – | > 100 µM | –
13 | COc1ccc2nc(C)cc(OCC(=O)Nc3nccs3)c2c1 | > 250 µM | 112 ×10⁻⁶ cm/s | 54 µM (≈ 17.8 µg/mL) | – | – | 3.2 | – | – | – | – | > 100 µM | –
14 | COc1ccc2nc(C)cc(OCC(=O)Nc3ccc(S(=O)(=O)Nc4cc(C)on4)cc3)c2c1 | 125 µM | 1.5 ×10⁻⁶ cm/s | ≥ 381 µM | – | – | 2.2 | – | – | – | – | > 100 µM | –
15 | COc1ccc2nc(C)cc(OCC(=O)N(C)c3cc(C)cc(C)c3)c2c1 | 109 µM | 30 ×10⁻⁶ cm/s | 373 µM (≈ 136 µg/mL) | – | – | 5.47 | – | – | – | – | 50.1 µM | –
16 | COc1ccc2nc(C)cc(OCC(=O)Nc3ccncn3)c2c1 | > 250 µM | 52.5 ×10⁻⁶ cm/s | 27.5 µM (≈ 8.92 µg/mL) | – | – | 2.53 | – | – | – | – | > 100 µM | –
17 | COc1ccc2nc(C)cc(OCC(=O)Nc3ccc(F)cc3)c2c1 | 12 µM | 23 ×10⁻⁶ cm/s | 104 µM (≈ 35.4 µg/mL) | – | – | 4.49 | – | – | – | – | 63.1 µM | –
18 | COc1ccc2nc(C)cc(OCC(=O)Nc3ccc(Cl)cc3Cl)c2c1 | 2 µM | – | 20.5 µM (≈ 8.02 µg/mL) | – | – | 6.4 | 6.10 | > 50 µM | – | – | > 100 µM | –
19 | COc1ccc2nc(C)cc(OCC(=O)Nc3cc(C)ccc3OC)c2c1 | 2.5 µM | – | 9.5 µM (≈ 3.48 µg/mL) | – | – | 5.65 | 6.80 | 0.63 µM | – | 5.30 | > 100 µM | –
20 | COc1ccc2nc(C)cc(OCC(=O)Nc3noc(C)c3C)c2c1 | 187 µM | 62.5 ×10⁻⁶ cm/s | 196 µM (≈ 66.7 µg/mL) | – | – | 3.3 | – | – | – | – | > 100 µM | –
21 | COc1ccc2nc(C)cc(OCC(=O)Nc3cc(C)nc(C)n3)c2c1 | > 250 µM | 1.2 ×10⁻⁶ cm/s | 5 µM (≈ 1.76 µg/mL) | – | – | 3.24 | – | – | – | – | > 100 µM | –
22 | Cc1cc(C)cc(NC(=O)COc2cc(C)nc3ccc(C)cc23)c1 | 3.9 µM | 52 ×10⁻⁶ cm/s | 83 µM (≈ 27.8 µg/mL) | < 5 min | > 30 min | 5.95 | – | – | < 5 min | – | 15.8 µM | –
23 | COc1ccc2nc(C)cc(OCC(=O)Nc3ccccn3)c2c1 | 15.7 µM | 48 ×10⁻⁶ cm/s | 29 µM (≈ 9.38 µg/mL) | – | – | 3.49 | – | – | – | – | > 100 µM | –
24 | COc1ccc2nc(C)cc(OCCNc3cc(C)cc(C)c3)c2c1 | 32 µM | 19 ×10⁻⁶ cm/s | 33 µM (≈ 11.1 µg/mL) | < 5 min | > 30 min | 6.93 | – | – | > 120 min | – | 31.6 µM | Stable
25 | COc1ccc2nc(C)cc(OCC(=O)Nc3cccnc3)c2c1 | 62.5 µM | 33 ×10⁻⁶ cm/s | 32 µM (≈ 10.3 µg/mL) | – | – | 2.46 | – | – | – | – | > 100 µM | –
26 | COc1ccc2nc(C)cc(OCC(=O)Nc3cc(C)ccc3C)c2c1 | 8 µM | 81 ×10⁻⁶ cm/s | 45.5 µM (≈ 15.9 µg/mL) | < 5 min | 24 min | 5.05 | – | – | < 5 min | – | > 100 µM | –
27 | COc1ccc2nc(C)cc(OCC(=O)Nc3ccncc3)c2c1 | > 250 µM | 56 ×10⁻⁶ cm/s | 91.5 µM (≈ 29.6 µg/mL) | – | – | 2.5 | – | – | – | – | > 100 µM | –
28 | Cc1ncc2n1-c1ccc(Cl)cc1C(c1ccccc1F)=NC2 [MIDAZOLAM] | – | – | – | < 5 min | 9 min | – | – | – | – | – | – | –
